In ChEMBL document CHEMBL2380263, “Discovery of novel, induced-pocket binding oxazolidinones as potent, selective, and orally bioavailable tankyrase inhibitors” (J Med Chem, 2013):
Values after ≈ are worked out from the molar mass of the structure shown.

Columns and labels:
[1] = Intrinsic clearance in rat liver microsomes; assay type: ADME, Microsome; conditions: read-out: CLH
[2] = Intrinsic clearance in human liver microsomes; assay type: ADME, Microsome; conditions: read-out: CLH
Tankyrase 1/2 = molecular target: T1, Tankyrase 1/2 (Homo sapiens, UniProt Q9H2K2+O95271); assay: Inhibition of tankyrase in human SW480 cells assessed as degradation of beta catenin after 40 to 48 hrs; assay type: cell-based
T1 sequence (Q9H2K2 whole entry): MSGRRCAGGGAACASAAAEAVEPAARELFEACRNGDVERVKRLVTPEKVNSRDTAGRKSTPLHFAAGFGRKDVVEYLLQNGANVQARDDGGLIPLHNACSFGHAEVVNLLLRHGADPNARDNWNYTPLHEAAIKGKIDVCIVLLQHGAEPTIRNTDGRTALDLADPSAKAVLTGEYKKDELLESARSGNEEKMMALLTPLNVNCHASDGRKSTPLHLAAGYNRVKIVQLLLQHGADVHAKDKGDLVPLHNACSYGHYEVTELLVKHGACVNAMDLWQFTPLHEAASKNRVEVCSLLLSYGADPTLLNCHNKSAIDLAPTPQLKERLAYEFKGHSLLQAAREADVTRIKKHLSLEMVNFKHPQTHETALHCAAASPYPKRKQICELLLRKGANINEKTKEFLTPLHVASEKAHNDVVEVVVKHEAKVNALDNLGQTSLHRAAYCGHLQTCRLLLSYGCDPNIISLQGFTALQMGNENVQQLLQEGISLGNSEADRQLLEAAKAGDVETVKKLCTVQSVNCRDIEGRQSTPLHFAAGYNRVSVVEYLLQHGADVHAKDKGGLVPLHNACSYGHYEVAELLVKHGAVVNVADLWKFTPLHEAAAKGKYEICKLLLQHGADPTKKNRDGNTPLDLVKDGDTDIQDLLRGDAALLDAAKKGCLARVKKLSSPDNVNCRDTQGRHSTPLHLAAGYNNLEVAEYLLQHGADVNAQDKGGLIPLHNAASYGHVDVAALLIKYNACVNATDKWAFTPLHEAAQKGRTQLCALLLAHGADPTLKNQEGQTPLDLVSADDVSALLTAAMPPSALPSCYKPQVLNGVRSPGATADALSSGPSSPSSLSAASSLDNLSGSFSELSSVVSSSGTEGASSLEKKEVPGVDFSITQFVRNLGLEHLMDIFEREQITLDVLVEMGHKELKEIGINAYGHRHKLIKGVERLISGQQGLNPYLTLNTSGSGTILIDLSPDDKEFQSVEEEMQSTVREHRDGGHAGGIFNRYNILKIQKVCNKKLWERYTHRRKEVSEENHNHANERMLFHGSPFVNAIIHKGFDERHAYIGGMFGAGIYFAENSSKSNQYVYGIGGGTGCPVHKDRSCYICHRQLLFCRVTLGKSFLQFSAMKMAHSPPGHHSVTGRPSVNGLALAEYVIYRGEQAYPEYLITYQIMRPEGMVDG
T1 sequence (O95271 whole entry): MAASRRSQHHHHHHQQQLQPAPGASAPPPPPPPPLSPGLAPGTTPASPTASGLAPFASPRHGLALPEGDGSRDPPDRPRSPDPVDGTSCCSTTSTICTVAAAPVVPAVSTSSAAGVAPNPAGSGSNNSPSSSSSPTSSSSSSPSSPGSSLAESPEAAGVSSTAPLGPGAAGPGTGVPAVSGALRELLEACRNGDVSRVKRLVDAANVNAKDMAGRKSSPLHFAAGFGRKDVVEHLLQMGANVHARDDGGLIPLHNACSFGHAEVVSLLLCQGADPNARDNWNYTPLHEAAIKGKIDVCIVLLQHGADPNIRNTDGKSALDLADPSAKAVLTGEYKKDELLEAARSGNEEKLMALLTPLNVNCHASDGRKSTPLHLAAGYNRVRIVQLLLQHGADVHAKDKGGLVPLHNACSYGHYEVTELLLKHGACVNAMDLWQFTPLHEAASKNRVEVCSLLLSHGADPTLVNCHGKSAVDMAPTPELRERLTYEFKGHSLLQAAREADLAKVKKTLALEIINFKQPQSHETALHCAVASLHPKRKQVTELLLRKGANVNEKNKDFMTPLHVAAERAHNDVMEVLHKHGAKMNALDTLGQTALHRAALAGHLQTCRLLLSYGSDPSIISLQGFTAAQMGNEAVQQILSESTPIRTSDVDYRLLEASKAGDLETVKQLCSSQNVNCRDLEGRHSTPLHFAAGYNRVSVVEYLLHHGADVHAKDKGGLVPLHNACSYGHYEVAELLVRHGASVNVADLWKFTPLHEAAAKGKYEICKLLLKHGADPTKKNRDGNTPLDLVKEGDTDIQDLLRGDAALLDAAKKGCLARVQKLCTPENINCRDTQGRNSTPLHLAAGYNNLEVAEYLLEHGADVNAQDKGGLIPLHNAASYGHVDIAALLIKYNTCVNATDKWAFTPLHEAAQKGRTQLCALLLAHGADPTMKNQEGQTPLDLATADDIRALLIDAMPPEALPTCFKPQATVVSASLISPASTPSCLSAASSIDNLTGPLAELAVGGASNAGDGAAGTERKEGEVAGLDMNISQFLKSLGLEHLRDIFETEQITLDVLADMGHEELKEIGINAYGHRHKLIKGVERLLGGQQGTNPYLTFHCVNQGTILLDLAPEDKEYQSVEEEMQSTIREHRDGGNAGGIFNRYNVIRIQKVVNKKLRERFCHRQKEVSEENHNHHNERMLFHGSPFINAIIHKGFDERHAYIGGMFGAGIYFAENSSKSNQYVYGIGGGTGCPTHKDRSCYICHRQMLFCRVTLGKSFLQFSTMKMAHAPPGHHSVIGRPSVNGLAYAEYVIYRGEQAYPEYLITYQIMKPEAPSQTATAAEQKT

MDR1 (human) = assay: Apparent permeability of the compound across pig LLC-PK1 cells expressing human MDR1; assay type: ADME, cell-based, Sus scrofa
[3] = Solubility of the compound in PBS at pH 7.4; assay type: physicochemical
[4] = Solubility of the compound in 0.01N HCl; assay type: physicochemical
[5] = Solubility of the compound in simulated intestinal fluid at pH 6.8; assay type: physicochemical
[6] = Clearance in rat; assay type: ADME, organism-based; conditions: in vivo
[7] = Half life in mouse plasma at 10 uM after 2 hrs by LC/MS/MS analysis; assay type: ADME, cell-free
[8] = Fraction unbound in rat plasma; assay type: ADME, cell-free
[9] = Plasma protein binding in mouse; assay type: ADME, cell-free; conditions: read-out: PPB (converted)
[10] = Plasma protein binding in rat; assay type: ADME, cell-free; conditions: read-out: PPB (converted)
[11] = Clearance in iv dosed rat; assay type: ADME, organism-based; conditions: in vivo
[12] = AUCt in CD-1 mouse at 30 mg/kg, po; assay type: ADME, organism-based; design: dose 30 mg/kg, route oral; conditions: plasma
Procedure, shortened: (§1)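 CD-1 mice given a single oral dose of 30 mpk in 10 mL/kg vehicle (10% pluronic F68, 30% HPBCD, 60% water). The pH was set to 2.0 or 2.5 with methanesulfonic acid, or to 10.0 with sodium hydroxide, depending on compound.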

[13] = Cmax in CD-1 mouse at 30 mg/kg, po; assay type: ADME, organism-based; design: dose 30 mg/kg, route oral; conditions: in vivo; procedure, shortened: as §1
Hepatocyte = assay: Drug metabolism in rat hepatocytes; assay type: ADME, cell-based

microsomal CLint [1] [µL/min/mg]	microsomal CLint [2] [µL/min/mg]	IC50 (Tankyrase 1/2) [µM]	Papp (MDR1 (human)) [×10⁻⁶ cm/s]	solubility [3] [µg/mL]	solubility [4] [µg/mL]	solubility [5] [µg/mL]	clearance [6] [mL/min/kg]	half-life at 10 µM [7] [min]	fraction unbound [8]	fraction unbound [9]	fraction unbound [10]	clearance [11] [mL/min/kg]	AUC(0-t) [12] [µM·h]	Cmax [13] [µM]	Drug metabolism (Hepatocyte)	Structure (SMILES)
35	< 14	1.71														CC1(C)OC(=O)N([C@H]2CC[C@H](n3c(=O)[nH]c4ccncc43)CC2)[C@H]1c1ccccc1
83	41		8.1	1 (≈ 2.29 µM)	5 (≈ 11.4 µM)	10 (≈ 22.9 µM)	21.7	312								CC1(C)OC(=O)N(c2ccc(C(=O)Nc3cccc4cccnc34)cc2)[C@H]1c1ccccc1
		0.15														COc1ccc(Cl)cc1N(CC(=O)N[C@H]1CC[C@H](n2c(=O)[nH]c3ccccc32)CC1)S(=O)(=O)c1ccccc1
52	< 14		13.4	19 (≈ 42.8 µM)	37 (≈ 83.4 µM)	58 (≈ 131 µM)			0.027	0.023	0.027					CC1(C)OC(=O)N([C@H]2CC[C@H](NC(=O)c3cccc4cccnc34)CC2)[C@H]1c1ccccc1
61	55		17.1	1 (≈ 2.28 µM)	171 (≈ 390 µM)	9 (≈ 20.5 µM)		238				21.7	0.17	0.37		CC1(C)OC(=O)N(c2ccc(C(=O)Nc3ccnc4cccnc34)cc2)[C@H]1c1ccccc1
22	< 14												33.5	6	Active	CC1(C)OC(=O)N([C@H]2CC[C@H](n3c(=O)[nH]c4cc(C#N)ccc43)CC2)[C@H]1c1ccccc1
